Measured values of several laboratories.
Protocols differ between the studies behind these lines.
CYP1A2: Cytochrome P450 1A2 (CYP1A2, Homo sapiens, UniProt P05177)

| SMILES | tested on | assay | test system | setting | measurement | value |
| --- | --- | --- | --- | --- | --- | --- |
| Cn1cnc2c1c(=O)n(CC(=O)Nc1c(Cl)cccc1Cl)c(=O)n2C | Vero | cell growth or viability, MTT |  | 1000 µg/mL | viability | 7.99% |
| COc1cc(C(=O)NC2CCN(C)CC2)c(F)cc1Nc1ncc(C(F)(F)F)c(Oc2cccc3c2C(=O)N(C)C3)n1 |  |  | human, plasma | oral, 10 mg, single dose, patients | Vd/F | 873 L |
| Cc1cc(Nc2cc(N3CCN(C)CC3)nc(/C=C/c3ccccc3)n2)n[nH]1 |  |  | human, plasma | oral, 80 mg/m², multiple doses, patients | Vd/F | 748 L |
| COC(=O)C1CCN(C(=O)c2ccc(N(CCCO)Cc3cnc4nc(N)nc(N)c4n3)cc2)CC1 | Cytochrome P450 3A4 (CYP3A4, Homo sapiens, UniProt P08684) | enzyme activity, inhibitor, luciferase |  | 10 µM | inhibition | -2.09% |
| O=S(=O)(NNc1nnc(Cl)c2ccccc12)c1ccc(F)cc1 | Vero | cell growth or viability, MTT |  | 31.25 µg/mL | viability | 99.8% |
| COC(=O)C1CCN(C(=O)c2ccc(NCc3cnc4nc(N)nc(N)c4n3)cn2)CC1 | CYP1A2 | enzyme activity, inhibitor, luciferase |  | 10 µM | inhibition | -8.69% |
| CCNc1nc(Nc2ccc(F)c(Cl)c2)c2ccccc2n1 | Vero | cell growth or viability, MTT |  | 31.25 µg/mL | viability | 100% |
| COC(=O)C1CCN(C(=O)c2cccc(NCc3cnc4nc(N)nc(N)c4n3)c2)CC1 | CYP1A2 | enzyme activity, inhibitor, luciferase |  | 10 µM | inhibition | -15.2% |
| CC(C)(C)c1ccc(O)c(CN(Cc2cc(C(C)(C)C)ccc2O)C2CCC(NC(N)=O)CC2)c1 (stereo not shown) |  |  | male C57BL/6 mouse, brain | intraperitoneal, 5 mg/kg, single dose | Cmax | 609 ng/g |
| COc1ccc([C@@H]2CN(C(=O)[C@@H](O)CO)C[C@@]2(C)[C@@H](C)O)cc1OC1CN(c2ccc(C)cn2)C1 |  |  | human, plasma | oral, 30 mg, single dose, healthy volunteers | Vd/F | 84.3 L |
